pIC50, pKi: −log10 of the molar value.
Key:
[1] = molecular target: T1, Sodium-dependent dopamine transporter (Homo sapiens, UniProt Q01959); assay: Displacement of [125I]RTI-55 from human DAT expressed in HEK293 cells; assay type: cell-based
Outline: (§1)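 Membranes from HEK293 cells expressing hDAT or hSERT, grown to 80% confluence, lysed in 2 mM HEPES/1 mM EDTA, spun and resuspended in 0.32 M sucrose. About 10–15 µg protein preincubated 10 min with compound in Krebs-HEPES pH 7.4 (0.1% DMSO final). Filtered on GF/C. Non-specific binding: 5 µM mazindol (DAT) or 5 µM imipramine (SERT). Duplicates, 2–3 experiments, IC50 converted to Ki by Cheng-Prusoff.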

[2] = molecular target: T1, Sodium-dependent dopamine transporter; assay: Inhibition of [3H] dopamine uptake into human DAT expressed in HEK293 cells; assay type: functional, cell-based
Outline: (§2)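 Confluent HEK293 cells expressing hDAT or hSERT, scraped into Krebs-HEPES. Preincubated 10 min at 25°C with compound (0.1% DMSO final). Uptake started with [3H]dopamine or [3H]serotonin (20 nM final) and stopped after 10 min by filtration on PEI-soaked GF/C filters. Non-specific uptake: 5 µM mazindol (DAT) or 5 µM imipramine (SERT). IC50 from triplicate 6-concentration curves, 2–3 independent determinations.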

[3] = molecular target: T2, Sodium-dependent serotonin transporter (Homo sapiens, UniProt P31645); assay: Displacement of [125I]RTI-55 from human SERT expressed in HEK293 cells; assay type: cell-based; outline: as §1
[4] = molecular target: T2, Sodium-dependent serotonin transporter; assay: Inhibition of [3H] serotonin uptake into human SERT expressed in HEK293 cells; assay type: functional, cell-based; outline: as §2
[5] = molecular target: T3, Sodium-dependent noradrenaline transporter (Homo sapiens, UniProt P23975); assay: Displacement of [125I]RTI-55 from human NET expressed in HEK293 cells; assay type: cell-based
[6] = molecular target: T3, Sodium-dependent noradrenaline transporter; assay: Inhibition of [3H] norepinephrine uptake into human NET expressed in HEK293 cells; assay type: functional, cell-based

T3 sequence (P23975 whole entry): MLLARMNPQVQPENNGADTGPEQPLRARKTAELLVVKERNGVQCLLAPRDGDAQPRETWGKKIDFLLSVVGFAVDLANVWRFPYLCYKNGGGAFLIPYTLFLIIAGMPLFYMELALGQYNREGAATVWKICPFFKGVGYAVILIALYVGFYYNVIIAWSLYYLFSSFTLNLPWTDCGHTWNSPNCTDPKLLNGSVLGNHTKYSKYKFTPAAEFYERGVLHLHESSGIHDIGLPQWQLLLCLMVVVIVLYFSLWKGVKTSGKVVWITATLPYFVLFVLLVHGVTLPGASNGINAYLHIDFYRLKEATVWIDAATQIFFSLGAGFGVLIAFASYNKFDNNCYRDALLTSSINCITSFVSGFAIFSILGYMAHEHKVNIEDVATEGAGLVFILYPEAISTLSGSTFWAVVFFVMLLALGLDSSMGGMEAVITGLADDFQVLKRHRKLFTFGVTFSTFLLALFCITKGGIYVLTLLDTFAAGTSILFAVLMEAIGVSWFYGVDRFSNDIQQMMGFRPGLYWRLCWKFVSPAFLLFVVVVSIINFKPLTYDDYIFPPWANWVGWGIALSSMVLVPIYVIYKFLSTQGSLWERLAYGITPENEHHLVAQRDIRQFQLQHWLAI
T1 sequence (Q01959 whole entry): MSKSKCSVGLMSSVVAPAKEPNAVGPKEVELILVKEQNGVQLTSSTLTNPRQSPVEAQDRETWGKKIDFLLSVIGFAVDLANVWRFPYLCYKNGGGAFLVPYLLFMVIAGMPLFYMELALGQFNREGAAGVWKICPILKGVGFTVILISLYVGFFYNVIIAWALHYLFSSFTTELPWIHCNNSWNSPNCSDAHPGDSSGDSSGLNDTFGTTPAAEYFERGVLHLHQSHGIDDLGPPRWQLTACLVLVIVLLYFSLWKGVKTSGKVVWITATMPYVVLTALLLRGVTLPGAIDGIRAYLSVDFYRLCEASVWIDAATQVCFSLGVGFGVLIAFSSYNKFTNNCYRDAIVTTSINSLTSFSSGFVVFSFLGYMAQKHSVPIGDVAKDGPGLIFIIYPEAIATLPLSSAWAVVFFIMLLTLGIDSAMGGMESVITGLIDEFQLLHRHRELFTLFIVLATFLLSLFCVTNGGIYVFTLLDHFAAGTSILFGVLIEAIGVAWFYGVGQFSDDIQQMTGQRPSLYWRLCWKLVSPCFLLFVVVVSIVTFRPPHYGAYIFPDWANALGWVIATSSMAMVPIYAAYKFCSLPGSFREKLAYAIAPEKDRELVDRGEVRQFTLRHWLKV
T2 sequence (P31645 whole entry): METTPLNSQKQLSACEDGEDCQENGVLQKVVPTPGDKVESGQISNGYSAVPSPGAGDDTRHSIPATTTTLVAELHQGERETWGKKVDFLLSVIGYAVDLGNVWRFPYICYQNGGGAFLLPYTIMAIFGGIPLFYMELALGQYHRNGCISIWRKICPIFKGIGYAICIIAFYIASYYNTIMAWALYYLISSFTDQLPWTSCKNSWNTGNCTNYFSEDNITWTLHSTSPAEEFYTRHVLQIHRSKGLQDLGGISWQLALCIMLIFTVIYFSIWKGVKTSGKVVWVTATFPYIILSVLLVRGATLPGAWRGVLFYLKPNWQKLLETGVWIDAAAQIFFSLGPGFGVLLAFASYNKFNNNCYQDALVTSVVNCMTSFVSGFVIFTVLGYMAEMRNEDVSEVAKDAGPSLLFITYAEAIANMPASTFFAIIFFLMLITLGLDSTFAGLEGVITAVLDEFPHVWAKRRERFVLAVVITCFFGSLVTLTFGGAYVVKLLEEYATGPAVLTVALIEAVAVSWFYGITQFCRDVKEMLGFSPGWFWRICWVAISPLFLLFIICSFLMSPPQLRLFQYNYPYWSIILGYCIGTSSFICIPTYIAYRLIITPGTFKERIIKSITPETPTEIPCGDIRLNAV

SMILES	pKi [1]	pIC50 [2]	pKi [3]	pIC50 [4]	pKi [5]	pIC50 [6]
CC#Cc1ccc(C(=O)C(CCC)N2CCCC2)cc1 (stereo not given)	7.21	7.93	5.17	5.48	7.16	7.71
CCC(C(=O)c1ccc(Cl)c(Cl)c1)N1CCCC1 (stereo not given)	–	–	6.09	6.36	6.58	7.73
Cc1ccc(C(=O)C(CC(C)C)N2CCCC2)cc1 (stereo not given)	7.86	8.23	5.54	5.69	6.59	7.74
CCCC(C(=O)c1cccc(I)c1)N1CCCC1 (stereo not given)	6.96	7.28	5.85	5.97	6.17	7.09
C=CCC(C(=O)c1ccc(C)cc1)N1CCCC1 (stereo not given)	7.04	7.26	< 5.00	–	5.85	7.06
CCCC(CN1CCCC1)C(=O)c1ccc(C)cc1 (stereo not given)	< 5.00	–	5.39	5.32	< 5.00	–
CCCC(CN1CCCC1)C(=O)c1ccc(Cl)c(Cl)c1 (stereo not given)	5.82	5.54	6.20	6.15	< 5.00	–
CCCC(C(=O)c1ccc(C(=O)OC)cc1)N1CCCC1 (stereo not given)	6.44	6.81	5.44	5.63	5.94	–
CCCCNC(CCC)C(=O)c1ccc(Cl)c(Cl)c1 (stereo not given)	6.28	5.92	5.29	< 5.00	5.38	5.60
CCCC(C(=O)c1ccc(OC)c(OC)c1)N1CCCC1 (stereo not given)	< 5.00	–	5.13	5.81	< 5.00	–
CCCC(C(=O)c1ccc(F)cc1)N1CCCC1 (stereo not given)	7.09	6.73	< 5.00	–	6.08	6.77
CCCC(C(=O)c1ccc(-c2cccn2C)cc1)N1CCCC1 (stereo not given)	5.41	5.27	< 5.00	–	< 5.00	–
CCCC(C(O)c1ccc(C)cc1)N1CCCC1 (mixture of isomers)	< 5.00	–	< 5.00	–	< 5.00	–
CCCC(C(=O)c1ccc(-c2ccco2)cc1)N1CCCC1 (stereo not given)	6.98	6.91	5.48	5.66	7.02	7.03
CCCC(C(=O)c1ccc(C#N)cc1)N1CCCC1 (stereo not given)	5.23	6.00	< 5.00	–	< 5.00	–
CCCC(C(=O)c1ccc(I)cc1)N1CCCC1 (stereo not given)	7.09	7.49	6.52	6.71	6.51	7.33
CCCC(C(=O)c1ccc(C)cc1)N1CCCC1 (stereo not given) [PYROVALERONE]	7.67	7.28	5.42	5.56	6.71	7.55
CCC[C@H](C(=O)c1ccc(C)cc1)N1CCCC1	–	5.75	< 5.00	–	< 5.00	–
CCCC(C(=O)c1ccccc1)N1CCCC1 (stereo not given)	7.47	7.28	< 5.00	–	6.70	7.25
C#CCC(C(=O)c1ccc(C)cc1)N1CCCC1 (stereo not given)	5.64	6.64	< 5.00	–	5.39	6.46
CCCC(C(=O)c1ccc(O)c(O)c1)N1CCCC1 (stereo not given)	7.08	7.38	< 5.00	–	6.66	8.12
CCCC(C(=O)c1ccc(Cl)c(Cl)c1)N1CCCCC1 (stereo not given)	6.84	6.18	5.61	< 5.00	5.63	6.10
CCCC(C(=O)c1ccc(CO)cc1)N1CCCC1 (stereo not given)	7.31	7.35	< 5.00	–	6.82	7.91
CCCC(C(=O)c1ccc([N+](=O)[O-])cc1)N1CCCC1 (stereo not given)	6.58	5.95	5.61	5.95	5.57	6.27

Source: ChEMBL document CHEMBL1138144 (J Med Chem, 2006)
